From ChEMBL document CHEMBL1143239, “The synthesis of bivalent 2beta-carbomethoxy-3beta-(3,4-dichlorophenyl)-8-heterobicyclo[3.2.1]octanes as probes for proximal binding sites on the dopamine and serotonin transporters” (Bioorg Med Chem, 2008)

Experiments:
[1] = biological target: Sodium-dependent dopamine transporter (Homo sapiens, UniProt Q01959); test: Displacement of [3H]WIN-35428 from human DAT expressed in transfected cell membrane; assay type: cell membranes
Method in brief: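 Membranes from transfected cells stably expressing hDAT, labelled with [3H]WIN35,428 at 4 nM final, with serial drug dilutions made from DMSO stocks. Buffer Tris.HCl 50 mM, pH 7.4, NaCl 100 mM. Incubated 1 h at 22 °C. Filtered over 0.1% PEI-presoaked GF/B filters and counted. Nonspecific binding defined with 100 μM (-)-cocaine. IC50 reported as mean ± SEM of ≥3 experiments, each in triplicate.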

[2] = biological target: Sodium-dependent serotonin transporter (Homo sapiens, UniProt P31645); test: Displacement of [3H]-citalopram from human SERT expressed in HEK293 cell membrane; assay type: cell membranes
Sequence of Sodium-dependent serotonin transporter (P31645 whole entry): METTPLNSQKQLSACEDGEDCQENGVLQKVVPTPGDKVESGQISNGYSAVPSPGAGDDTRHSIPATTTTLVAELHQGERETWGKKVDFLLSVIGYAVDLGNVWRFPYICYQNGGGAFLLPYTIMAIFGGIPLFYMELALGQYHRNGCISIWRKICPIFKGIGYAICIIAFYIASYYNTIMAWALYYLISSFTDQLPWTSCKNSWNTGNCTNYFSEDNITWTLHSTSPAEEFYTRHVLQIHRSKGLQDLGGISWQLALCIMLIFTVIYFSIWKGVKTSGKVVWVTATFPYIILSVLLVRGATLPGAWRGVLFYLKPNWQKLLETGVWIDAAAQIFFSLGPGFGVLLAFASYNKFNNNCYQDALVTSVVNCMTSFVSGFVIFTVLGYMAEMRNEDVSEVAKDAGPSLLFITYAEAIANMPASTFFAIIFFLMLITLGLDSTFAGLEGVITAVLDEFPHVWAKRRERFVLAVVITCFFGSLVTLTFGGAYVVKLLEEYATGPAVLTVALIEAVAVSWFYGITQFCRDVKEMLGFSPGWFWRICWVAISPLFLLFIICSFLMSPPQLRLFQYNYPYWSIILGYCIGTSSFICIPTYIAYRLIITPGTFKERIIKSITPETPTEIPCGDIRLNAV
Method in brief: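 Competition binding on membranes of HEK-293 cells stably expressing SERT cDNA. [3H]citalopram fixed at 1 nM final, with a range of drug concentrations. Buffer Tris.HCl 50 mM, pH 7.4, NaCl 100 mM. Incubation 2 h at 0–4 °C, started by adding membranes. Rapid filtration through PEI-soaked GF/B filters, then scintillation counting. Nonspecific binding defined with 10 μM fluoxetine. IC50 reported as mean ± SEM of ≥3 experiments, each in triplicate.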

Sequence of Sodium-dependent dopamine transporter (Q01959 whole entry): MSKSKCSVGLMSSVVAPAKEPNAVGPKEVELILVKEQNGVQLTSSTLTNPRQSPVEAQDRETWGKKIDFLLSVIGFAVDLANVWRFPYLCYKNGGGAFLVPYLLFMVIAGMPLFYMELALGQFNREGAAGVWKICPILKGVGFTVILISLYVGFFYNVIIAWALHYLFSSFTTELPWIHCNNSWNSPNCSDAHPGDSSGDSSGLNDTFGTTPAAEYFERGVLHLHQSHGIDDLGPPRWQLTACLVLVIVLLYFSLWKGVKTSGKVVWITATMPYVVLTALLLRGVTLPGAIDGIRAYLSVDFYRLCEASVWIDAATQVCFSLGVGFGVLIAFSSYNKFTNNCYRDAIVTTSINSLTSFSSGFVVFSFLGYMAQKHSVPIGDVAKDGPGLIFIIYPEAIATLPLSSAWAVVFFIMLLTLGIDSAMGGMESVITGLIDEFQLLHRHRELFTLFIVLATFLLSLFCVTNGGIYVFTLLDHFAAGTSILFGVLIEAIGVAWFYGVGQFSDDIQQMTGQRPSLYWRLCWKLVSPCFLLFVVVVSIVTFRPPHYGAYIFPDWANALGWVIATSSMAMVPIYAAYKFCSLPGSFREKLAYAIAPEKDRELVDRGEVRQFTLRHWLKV

| Structure (SMILES) | IC50 [1] [nM] | IC50 [2] [nM] |
| --- | --- | --- |
| CCCCCCC(=O)OC[C@H]1[C@@H](c2ccc(Cl)c(Cl)c2)CC2CC[C@H]1N2C | 8 | 53 |
| CN1C2CCC1[C@@H](COC(=O)CCC(=O)OC[C@@H]1C3CCC(C[C@@H]1c1ccc(Cl)c(Cl)c1)N3C)[C@@H](c1ccc(Cl)c(Cl)c1)C2 | 12 | 106 |
| O=C(CCC(=O)OC[C@@H]1C2CCC(C[C@@H]1c1ccc(Cl)c(Cl)c1)S2)OC[C@@H]1C2CCC(C[C@@H]1c1ccc(Cl)c(Cl)c1)O2 (stereo not given in full) | 2960 | 992 |
| CN1C2CCC1[C@@H](COC(=O)CCCCCCC(=O)OC[C@@H]1C3CCC(C[C@@H]1c1ccc(Cl)c(Cl)c1)N3C)[C@@H](c1ccc(Cl)c(Cl)c1)C2 | 11 | 31 |
| CN1C2CC[C@@H]1[C@@H](COC(=O)CCC(=O)OC[C@H]1[C@@H](c3ccc(Cl)c(Cl)c3)CC3CC[C@H]1O3)[C@@H](c1ccc(Cl)c(Cl)c1)C2 | 67 | 405 |
| CN1C2CCC1[C@@H](COC(=O)CCCCCCCCCCC(=O)OC[C@@H]1C3CCC(C[C@@H]1c1ccc(Cl)c(Cl)c1)N3C)[C@@H](c1ccc(Cl)c(Cl)c1)C2 | 115 | 140 |
| O=C(CCC(=O)OC[C@@H]1C2CCC(C[C@@H]1c1ccc(Cl)c(Cl)c1)S2)OC[C@@H]1C2CCC(C[C@@H]1c1ccc(Cl)c(Cl)c1)S2 | 1540 | 2200 |
| COC(=O)[C@@H]1C2CCC(C[C@@H]1c1ccc(Cl)c(Cl)c1)S2 (stereo not given in full) | 2 | 3 |
| CN1C2CCC1[C@@H](COC(=O)CCCCCCCCC(=O)OC[C@@H]1C3CCC(C[C@@H]1c1ccc(Cl)c(Cl)c1)N3C)[C@@H](c1ccc(Cl)c(Cl)c1)C2 | 31 | 17 |
| COC(=O)[C@@H]1C2CCC(C[C@@H]1c1ccc(Cl)c(Cl)c1)O2 (stereo not given in full) | 3.3 | 4.7 |
| CN1C2CC[C@@H]1[C@@H](COC(=O)CCC(=O)OC[C@@H]1C3CCC(C[C@@H]1c1ccc(Cl)c(Cl)c1)S3)[C@@H](c1ccc(Cl)c(Cl)c1)C2 | 55 | 593 |
| CN1C2CCC1[C@@H](COC(=O)CCCCC(=O)OC[C@@H]1C3CCC(C[C@@H]1c1ccc(Cl)c(Cl)c1)N3C)[C@@H](c1ccc(Cl)c(Cl)c1)C2 | 28 | 56 |
| COC(=O)[C@@H]1C2CCC(C[C@@H]1c1ccc(Cl)c(Cl)c1)N2C (stereo not given in full) |  | 2.5 |
